Source: PubChem BioAssay AID651943 (The Scripps Research Institute Molecular Screening Center, 2012)
Active and inactive are the calls of the source.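 The calls were made as follows: active = bacterial viability inhibition with half-maximal concentration IC50 at or below 10 µM; inactive = the rest.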

System: E. coli V66 growth, OD600 absorbance, 18 h
Test: bacterial growth inhibition, late-stage follow-up, counter-screen for AddAB helicase-nuclease inhibitor project, absorbance, dose response, round 2 (AID 651943)
Summary of the method: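 System: uninfected E. coli strain V66, RecBCD+ / Control set: ciprofloxacin 0.95 µg/mL as high control, DMSO as low control / Schedule: 18 h compound exposure, 37 °C / Technique: optical density by absorbance at 600 nm / Replicates: triplicate wells per compound concentration / Dosing: 10 concentrations, 1:3 steps, highest 118.6 µM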

## CCn1cc(C(=O)O)c(=O)c2cnc(N3CCN(C(=S)Nc4cccc(C(F)(F)F)c4)CC3)nc21
  IC50: 34.4 µM (inactive)

## CCn1cc(C(=O)O)c(=O)c2cnc(N3CCN(C(=S)Nc4ccccc4F)CC3)nc21
  IC50: > 119 µM (inactive)

## CCn1cc(C(=O)O)c(=O)c2cnc(N3CCN(C(=S)Nc4ccccc4OC)CC3)nc21
  IC50: > 119 µM (inactive)

## CCn1cc(C(=O)O)c(=O)c2cnc(N3CCN(C(=S)Nc4ccc(Cl)cc4)CC3)nc21
  IC50: > 39.5 µM (inactive)

## CCn1cc(C(=O)O)c(=O)c2cnc(N3CCN(C(=S)NC(=O)c4cccc(C)c4)CC3)nc21
  IC50: > 39.5 µM (inactive)

## CCn1cc(C(=O)O)c(=O)c2cnc(N3CCN(C(=S)NCc4ccccc4)CC3)nc21
  IC50: > 119 µM (inactive)
